Values after ≈ are worked out from the molar mass of the structure shown.
Legend:
Type in all cases: functional
[1] = test system: Mycobacterium tuberculosis; assay: Antibacterial activity against multi drug resistant Mycobacterium tuberculosis 134/02 isolate
How it was run: (§1)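 MIC against clinical MTB isolates by the macrodilution broth method in Middlebrook broth enriched with 10% ADC. Values are in µg/mL.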

[2] = test system: Mycobacterium tuberculosis; assay: Antibacterial activity against multi drug resistant Mycobacterium tuberculosis 326/04 isolate; how it was run: as §1
[3] = test system: Mycobacterium tuberculosis; assay: Antibacterial activity against multi drug resistant Mycobacterium tuberculosis 482/98 isolate; how it was run: as §1
[4] = test system: Mycobacterium tuberculosis; assay: Antibacterial activity against multi drug resistant Mycobacterium tuberculosis 158/97 isolate; how it was run: as §1
[5] = test system: Mycobacterium tuberculosis; assay: Antibacterial activity against multi drug resistant Mycobacterium tuberculosis 149/03 isolate; how it was run: as §1
[6] = test system: Mycobacterium tuberculosis; assay: Antibacterial activity against multi drug resistant Mycobacterium tuberculosis 520/98 isolate; how it was run: as §1
[7] = test system: Mycobacterium tuberculosis; assay: Antibacterial activity against multi drug resistant Mycobacterium tuberculosis 275/05 isolate; how it was run: as §1
[8] = test system: Mycobacterium tuberculosis; assay: Antibacterial activity against multi drug resistant Mycobacterium tuberculosis 421/96 isolate; how it was run: as §1
[9] = test system: Mycobacterium tuberculosis; assay: Antibacterial activity against multi drug resistant Mycobacterium tuberculosis 43/05 isolate; how it was run: as §1
[10] = test system: Mycobacterium tuberculosis; assay: Antibacterial activity against multi drug resistant Mycobacterium tuberculosis 296/04 isolate; how it was run: as §1
[11] = test system: Mycobacterium tuberculosis; assay: Antibacterial activity against multi drug resistant Mycobacterium tuberculosis 586/98 isolate; how it was run: as §1

| Compound | MIC [1] | MIC [2] | MIC [3] | MIC [4] | MIC [5] | MIC [6] | MIC [7] | MIC [8] | MIC [9] | MIC [10] | MIC [11] |
| --- | --- | --- | --- | --- | --- | --- | --- | --- | --- | --- | --- |
| Cc1c(CN2CCSCC2)cc(-c2ccc(F)cc2)n1-c1ccccc1F | 2 µg/mL (≈ 5.2 µM) | > 32 µg/mL | 2 µg/mL (≈ 5.2 µM) | 0.5 µg/mL (≈ 1.3 µM) | 2 µg/mL (≈ 5.2 µM) | 2 µg/mL (≈ 5.2 µM) | 2 µg/mL (≈ 5.2 µM) | 2 µg/mL (≈ 5.2 µM) | 0.5 µg/mL (≈ 1.3 µM) | 2 µg/mL (≈ 5.2 µM) | 2 µg/mL (≈ 5.2 µM) |
| Cc1ccc(-c2cc(CN3CCSCC3)c(C)n2-c2ccc(F)cc2)cc1 | 0.5 µg/mL (≈ 1.31 µM) | 32 µg/mL (≈ 84.1 µM) | 0.5 µg/mL (≈ 1.31 µM) | 0.5 µg/mL (≈ 1.31 µM) | 0.5 µg/mL (≈ 1.31 µM) | 0.5 µg/mL (≈ 1.31 µM) | 0.5 µg/mL (≈ 1.31 µM) | 0.5 µg/mL (≈ 1.31 µM) | 0.5 µg/mL (≈ 1.31 µM) | 0.5 µg/mL (≈ 1.31 µM) | 0.5 µg/mL (≈ 1.31 µM) |

Reference: ChEMBL document CHEMBL1145326, “Antimycobacterial agents. Novel diarylpyrrole derivatives of BM212 endowed with high activity toward Mycobacterium tuberculosis and low cytotoxicity” (2006)
